Measured values from ChEMBL document CHEMBL1126036, “Quinolone antibacterial agents. Synthesis and structure-activity relationships of a series of amino acid prodrugs of racemic and chiral 7-(3-amino-1-pyrrolidinyl)quinolones. Highly soluble quinolone prodrugs with in vivo pseudomonas activity” (J Med Chem, 1992).
≈ marks a conversion by molar mass, not a printed value.

Tests used:
[1] = Solubility (in 0.1 N HCl); assay type: physicochemical; conditions: read-out: S
Procedure, shortened: (§1)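 Solubility was measured either from HPLC peak areas at equilibrium or by a conventional weight-per-volume method. All solutions were held for 24 h before measurement.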

[2] = Solubility (at pH 4); assay type: physicochemical; conditions: buffer; for solubility: read-out: S; procedure, shortened: as §1
[3] = Solubility (at pH 7.4); assay type: physicochemical; conditions: buffer, read-out: S; procedure, shortened: as §1
Escherichia coli [4] = experiment: In vitro antibacterial activity against gram negative Escherichia coli Vogel.; assay type: functional
Enterococcus faecalis = experiment: In vitro antibacterial activity against gram positive Enterococcus faecalis MGH-2.; assay type: functional
Enterobacter cloacae = experiment: In vitro antibacterial activity against gram negative Enterobacter cloacae MA 2646.; assay type: functional
Klebsiella pneumoniae [5] = experiment: In vitro antibacterial activity against gram negative Klebsiella pneumoniae MGH-2.; assay type: functional
Escherichia coli [6] = experiment: In vivo potency against acute systemic infection in mouse caused by Escherichia coli Vogel on oral administration by gavage.; assay type: functional; conditions: read-out: PD50
Procedure, shortened: (§2)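 Acute systemic mouse infection. A single oral dose was given by gavage at the time of challenge. Potency is reported as the median protective dose (PD50, mg/kg), determined by earlier published methods.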

Streptococcus pneumoniae [7] = experiment: In vivo potency against acute systemic infection in mouse caused by Streptococcus pneumoniae SV-1 on oral administration by gavage.; assay type: functional; conditions: read-out: PD50; procedure, shortened: as §2
Streptococcus pneumoniae [8] = experiment: In vivo potency against acute systemic infection in mouse caused by Streptococcus pneumoniae SV-1 on subcutaneous injection.; assay type: functional; conditions: sc, read-out: PD50
Procedure, shortened: (§3)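 Acute systemic mouse infection. A single subcutaneous dose was injected at the time of challenge. Potency is reported as the median protective dose (PD50, mg/kg), determined by earlier published methods.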

Escherichia coli [9] = experiment: In vivo potency against acute systemic infection in mouse caused by Escherichia coli vogel on subcutaneous injection.; assay type: functional; conditions: sc, read-out: PD50; procedure, shortened: as §3
Mus musculus [10] = experiment: In vivo potency against acute systemic infection in mouse caused by Pseudomonas aeruginosa UI-18 on oral administration by gavage.; assay type: functional; conditions: read-out: PD50; procedure, shortened: as §2
Mus musculus [11] = experiment: In vivo potency against acute systemic infection in mouse caused by Pseudomonas aeruginosa. UI-18. on subcutaneous injection.; assay type: functional; conditions: sc, read-out: PD50; procedure, shortened: as §3
Mus musculus [12] = experiment: In vivo potency against acute systemic infection in mouse caused by Streptococcus pyogenes C-203 on oral administration by gavage; assay type: functional; conditions: read-out: PD50; procedure, shortened: as §2
Mus musculus [13] = experiment: In vivo potency against acute systemic infection in mouse caused by Streptococcus pyogenes C-203 on subcutaneous injection; assay type: functional; conditions: sc, read-out: PD50; procedure, shortened: as §3
Pseudomonas aeruginosa = experiment: In vitro antibacterial activity against gram negative Pseudomonas aeruginosa UI-18.; assay type: functional
Providencia rettgeri = experiment: In vitro antibacterial activity against gram negative Providencia rettgeri M-1771.; assay type: functional
Staphylococcus aureus [14] = experiment: In vitro antibacterial activity against gram positive Staphylococcus aureus H-228.; assay type: functional
Streptococcus pyogenes = experiment: In vitro antibacterial activity against gram positive Streptococcus pyogenes C-203.; assay type: functional
Staphylococcus aureus [15] = experiment: In vitro antibacterial activity against gram positive Staphylococcus aureus UC76.; assay type: functional
Streptococcus pneumoniae [16] = experiment: In vitro antibacterial activity against gram positive Streptococcus pneumoniae SV-1.; assay type: functional
[17] = Aqueous solubility; assay type: physicochemical; conditions: read-out: S; procedure, shortened: as §1
[18] = molecular target: DNA gyrase (Escherichia coli) (UniProt P0AES6+P0AES4); experiment: In vitro concentration inhibiting DNA gyrase induced cleavage in Escherichia coli H560.; assay type: functional
Procedure, shortened: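 DNA gyrase test run as described in earlier work. The value is the drug concentration (µg/mL) needed to cause DNA cleavage.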

Klebsiella pneumoniae [19] = experiment: In vitro antibacterial activity against gram negative Klebsiella pneumoniae. MGH-2; assay type: functional

SMILES | solubility [1] [µg/mL] | MIC (Escherichia coli [4]) [µg/mL] | MIC (Enterococcus faecalis) [µg/mL] | MIC (Enterobacter cloacae) [µg/mL] | ED50 (Escherichia coli [6]) [mg/kg] | ED50 (Streptococcus pneumoniae [7]) [mg/kg] | ED50 (Streptococcus pneumoniae [8]) [mg/kg] | ED50 (Escherichia coli [9]) [mg/kg] | ED50 (Mus musculus [10]) [mg/kg] | ED50 (Mus musculus [12]) [mg/kg] | ED50 (Mus musculus [13]) [mg/kg] | MIC (Pseudomonas aeruginosa) [µg/mL] | MIC (Providencia rettgeri) [µg/mL] | MIC (Staphylococcus aureus [14]) [µg/mL] | MIC (Streptococcus pyogenes) [µg/mL] | MIC (Staphylococcus aureus [15]) [µg/mL] | MIC (Streptococcus pneumoniae [16]) [µg/mL] | solubility ([17]; water (aqueous)) [µg/mL] | solubility [2] [µg/mL] | Cleavage [18] [µg/mL] | further results
NC1CCN(c2nc3c(cc2F)c(=O)c(C(=O)O)cn3-c2ccc(F)cc2F)C1 (stereo not drawn) [TOSUFLOXACIN] | 400 (≈ 989 µM) | 0.013 (≈ 0.0322 µM) | 0.1 (≈ 0.247 µM) | 0.025 (≈ 0.0618 µM) | 1 | 14 | 3 | 0.3 | 6 | 5 | 3 | 0.4 (≈ 0.989 µM) | 0.1 (≈ 0.247 µM) | 0.05 (≈ 0.124 µM) | 0.05 (≈ 0.124 µM) | 0.025 (≈ 0.0618 µM) | 0.025 (≈ 0.0618 µM) | 650 (≈ 1610 µM) |  |  | S [2]: 0.55 mg/mL; solubility [3]: 100 µg/mL (≈ 247 µM); MIC (Klebsiella pneumoniae [5]): 0.05 µg/mL (≈ 0.124 µM); ED50 (Mus musculus [11]): 4 mg/kg
C[C@H](N)C(=O)NC1CCN(c2nc3c(cc2F)c(=O)c(C(=O)O)cn3C2CC2)C1.Cl.O (stereo partly drawn) | > 350000 | 0.4 | 1.6 | 0.2 | 1 | 28 | 10 | 0.6 | 7 | 15 | 7 | 3.1 | 1.6 | 3.1 | 0.4 | 0.8 | 0.8 | > 300000 | > 350000 | 0.75 | MIC (Klebsiella pneumoniae [19]): 0.8 µg/mL; ED50 (Mus musculus [11]): 5 mg/kg; solubility ([17]; pH 7.4 phosphate buffer): 80 µg/mL
NC(=O)CC[C@H](N)C(=O)NC1CCN(c2nc3c(cc2F)c(=O)c(C(=O)O)cn3C2CC2)C1 (stereo partly drawn) | 1400 (≈ 3040 µM) | 6.3 (≈ 13.7 µM) | 6.3 (≈ 13.7 µM) | 6.3 (≈ 13.7 µM) | 4.8 |  |  | 0.4 |  |  |  | > 25 | 25 (≈ 54.3 µM) | 3.1 (≈ 6.73 µM) | 12.5 (≈ 27.1 µM) | 0.8 (≈ 1.74 µM) | 12.5 (≈ 27.1 µM) | 6100 (≈ 13200 µM) | 3100 (≈ 6730 µM) | 5 | MIC (Klebsiella pneumoniae [19]): 12.5 µg/mL (≈ 27.1 µM); solubility ([17]; pH 7.4 phosphate buffer): 50 µg/mL (≈ 109 µM)
C[C@@H](N)C(=O)NC1CCN(c2nc3c(cc2F)c(=O)c(C(=O)O)cn3C2CC2)C1.Cl.O (stereo partly drawn) | 189000 | 0.8 | 0.2 | 0.8 | 22.5 | > 100 | 3 | 5.1 |  |  |  | 1.6 | 1.6 | 0.4 | 0.013 | 0.05 | 0.25 | > 250000 | 262000 | 2.5 | MIC (Klebsiella pneumoniae [19]): 0.8 µg/mL; solubility ([17]; pH 7.4 phosphate buffer): 60 µg/mL
C[C@H](N)C(=O)N[C@@H]1CCN(c2c(F)c(N)c3c(=O)c(C(=O)O)cn(C4CC4)c3c2F)C1.Cl.O | 3200 | 0.4 | 0.4 | 0.8 | 2.2 | 18 | 7.7 | 0.5 |  | 20 | 6.3 | 3.1 | 1.6 | 0.4 | 0.2 | 0.025 | 0.2 | 21000 | 71000 | 5 | solubility [3]: 40 µg/mL; MIC (Klebsiella pneumoniae [5]): 0.8 µg/mL
C[C@H](N)C(=O)N[C@H]1CCN(c2nc3c(cc2F)c(=O)c(C(=O)O)cn3C2CC2)C1.Cl.O | > 350000 | 0.8 | 1.6 | 0.8 | 1.3 | 25 | 12 | 0.4 | 3 | 22 | 10 | 3.1 | 3.1 | 3.1 | 0.8 | 0.8 | 0.8 | > 350000 | > 350000 | 5 | MIC (Klebsiella pneumoniae [19]): 1.6 µg/mL; ED50 (Mus musculus [11]): 2 mg/kg; solubility ([17]; pH 7.4 phosphate buffer): 20 µg/mL
Nc1c(F)c(N2CCC(N)C2)c(F)c2c1c(=O)c(C(=O)O)cn2C1CC1 (stereo not drawn) | 100 (≈ 274 µM) | 0.006 (≈ 0.0165 µM) | 0.025 (≈ 0.0686 µM) | 0.006 (≈ 0.0165 µM) | 2 | 20 | 9 | 0.4 | 16 | 24 | 6 | 0.05 (≈ 0.137 µM) | 0.025 (≈ 0.0686 µM) | 0.013 (≈ 0.0357 µM) | 0.025 (≈ 0.0686 µM) | 0.006 (≈ 0.0165 µM) | 0.006 (≈ 0.0165 µM) | 2400 (≈ 6590 µM) | 3200 (≈ 8780 µM) | 0.25 | solubility [3]: 80 µg/mL (≈ 220 µM); MIC (Klebsiella pneumoniae [5]): 0.006 µg/mL (≈ 0.0165 µM); ED50 (Mus musculus [11]): 4 mg/kg
